Test results published in ChEMBL document CHEMBL4052683, “The discovery of benzoxazine sulfonamide inhibitors of NaV1.7: Tools that bridge efficacy and target engagement” (Bioorg Med Chem Lett, 2017).

Tests used:
[1] = Tmax in rat at 10 mg/kg, po by LC-MS/MS method; format: ADME, organism-based; settings: in vivo
Plasma = assay: Unbound plasma concentration in Sprague-Dawley rat model of formalin-induced nociception behavior at 10 mg/kg, po; format: ADME, organism-based; settings: in vivo
How it was run: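 Total phase II formalin-induced flinches were scored. Unbound plasma concentration was determined at each dose and related to the rat NaV1.7 IC50.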

[2] = molecular target: Sodium channel protein type 10 subunit alpha (Rattus norvegicus, UniProt Q62968); assay: Inhibition of NaV1.8 in rat DRG neurons assessed as reduction in tetrodotoxin-resistant sodium channel currents at holding potential of -140 mV by manual patch clamp electrophysiology assay
Rattus norvegicus [3] = assay: Analgesic activity in Sprague-Dawley rat model of formalin-induced nociception behavior assessed as reduction in formalin-evoked paw flinching at 10 mg/kg, po; format: functional
How it was run: (§1)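 Sprague Dawley rats got 10, 30 or 100 mg/kg PO in 30% (w/v) hydroxypropyl β-cyclodextrin, pH 10.0 with KOH. Total phase II formalin-induced flinches were counted. Morphine sulfate 2 mg/kg SC served as control. Unbound plasma levels were measured and compared with the rat NaV1.7 IC50.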

[4] = Half life in rat at 10 mg/kg, po by LC-MS/MS method; format: ADME, organism-based; settings: in vivo
Rattus norvegicus [5] = assay: Analgesic activity in Sprague-Dawley rat model of formalin-induced nociception behavior assessed as reduction in formalin-evoked paw flinching at 10 to 100 mg/kg, po; format: functional, organism-based; how it was run: as §1

Sodium channel protein type 10 subunit alpha, sequence (Q62968 whole entry): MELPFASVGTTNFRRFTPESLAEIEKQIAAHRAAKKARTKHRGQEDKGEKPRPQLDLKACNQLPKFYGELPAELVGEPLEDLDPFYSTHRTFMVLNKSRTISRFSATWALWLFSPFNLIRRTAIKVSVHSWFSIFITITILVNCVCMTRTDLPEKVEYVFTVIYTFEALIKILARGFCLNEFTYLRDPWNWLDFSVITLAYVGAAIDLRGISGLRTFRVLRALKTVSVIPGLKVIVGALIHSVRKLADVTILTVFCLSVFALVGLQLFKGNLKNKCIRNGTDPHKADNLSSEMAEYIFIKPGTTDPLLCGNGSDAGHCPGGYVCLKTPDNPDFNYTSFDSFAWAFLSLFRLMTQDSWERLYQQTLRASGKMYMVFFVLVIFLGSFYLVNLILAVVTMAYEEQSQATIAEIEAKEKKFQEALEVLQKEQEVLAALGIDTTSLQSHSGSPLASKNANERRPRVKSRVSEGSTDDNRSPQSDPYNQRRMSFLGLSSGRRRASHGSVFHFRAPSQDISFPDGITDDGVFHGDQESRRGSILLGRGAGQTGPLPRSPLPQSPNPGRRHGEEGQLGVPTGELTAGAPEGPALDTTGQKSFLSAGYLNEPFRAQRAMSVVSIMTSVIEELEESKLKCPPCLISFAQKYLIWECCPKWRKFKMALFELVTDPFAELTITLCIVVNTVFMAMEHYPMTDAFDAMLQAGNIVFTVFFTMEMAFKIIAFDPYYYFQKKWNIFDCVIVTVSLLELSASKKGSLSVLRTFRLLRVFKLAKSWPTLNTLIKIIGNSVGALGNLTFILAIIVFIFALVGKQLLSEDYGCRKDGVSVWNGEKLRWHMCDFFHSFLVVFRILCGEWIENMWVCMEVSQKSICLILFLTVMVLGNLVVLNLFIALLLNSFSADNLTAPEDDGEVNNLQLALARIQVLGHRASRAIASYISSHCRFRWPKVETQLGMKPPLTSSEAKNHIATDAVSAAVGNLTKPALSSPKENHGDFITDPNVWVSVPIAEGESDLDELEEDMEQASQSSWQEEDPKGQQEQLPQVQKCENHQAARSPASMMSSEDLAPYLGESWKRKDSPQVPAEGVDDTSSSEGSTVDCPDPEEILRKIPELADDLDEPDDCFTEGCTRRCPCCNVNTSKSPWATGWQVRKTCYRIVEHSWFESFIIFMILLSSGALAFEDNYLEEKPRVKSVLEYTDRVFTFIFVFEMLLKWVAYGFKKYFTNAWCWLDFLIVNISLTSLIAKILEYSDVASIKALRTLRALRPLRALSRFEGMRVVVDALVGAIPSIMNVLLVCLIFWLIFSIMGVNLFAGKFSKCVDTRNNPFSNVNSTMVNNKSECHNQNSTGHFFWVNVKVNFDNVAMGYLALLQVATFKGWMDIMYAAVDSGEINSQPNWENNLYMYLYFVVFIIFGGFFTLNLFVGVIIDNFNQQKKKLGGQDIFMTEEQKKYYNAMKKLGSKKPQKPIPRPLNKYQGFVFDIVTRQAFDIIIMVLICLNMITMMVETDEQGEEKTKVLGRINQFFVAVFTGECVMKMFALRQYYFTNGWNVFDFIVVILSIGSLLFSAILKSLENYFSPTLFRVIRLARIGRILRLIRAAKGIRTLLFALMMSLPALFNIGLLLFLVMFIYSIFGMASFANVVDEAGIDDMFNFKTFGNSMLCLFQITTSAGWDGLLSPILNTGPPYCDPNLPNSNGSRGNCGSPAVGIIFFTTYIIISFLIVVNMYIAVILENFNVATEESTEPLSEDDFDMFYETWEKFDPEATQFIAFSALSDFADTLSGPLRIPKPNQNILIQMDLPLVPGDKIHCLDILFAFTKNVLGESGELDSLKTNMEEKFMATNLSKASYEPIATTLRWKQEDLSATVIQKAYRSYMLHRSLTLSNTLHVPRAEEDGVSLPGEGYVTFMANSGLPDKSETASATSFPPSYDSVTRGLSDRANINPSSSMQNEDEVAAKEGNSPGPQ

Tmax [1]: 6.7 h | Cp(f) (Plasma): 27 nM | half-life [4]: 9.8 h
Compound: N#Cc1cc(C(F)(F)F)ccc1N1CCOc2cc(S(=O)(=O)Nc3nccs3)c(F)cc21
IC50 [2]: > 30 µM | MPE (Rattus norvegicus [3]): 17% | inhibition (Rattus norvegicus [5]): Dose-dependent effect
